Test results: ChEMBL document CHEMBL1159121, “Synthesis, in vitro structure-activity relationship, and in vivo studies of 2-arylthiazolidine-4-carboxylic acid amides as anticancer agents” (Bioorg Med Chem, 2010)

Columns and labels:
A-375 = test: Antiproliferative activity against human A375 cells after 48 hrs by SRB assay; format: functional, cell-based; conditions: A-375, 48 h
In short: (§1)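 Melanoma lines and control fibroblasts grown at 37 °C, 5% CO2, then exposed to a wide concentration range for 48 h in round-bottom 96-well plates. Fixed with 10% TCA, stained with SRB, protein read at 560 nm. IC50 (50% growth inhibition versus untreated) obtained by nonlinear regression.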

[1] = Antiproliferative activity against human WM164 cells after 48 hrs by SRB assay; format: functional, cell-based; conditions: WM164, 48 h; in short: as §1
[2] = Cytotoxicity against human fibroblasts after 48 hrs by SRB assay; format: cell-based; conditions: Fibroblast; in short: as §1
DU-145 = test: Antiproliferative activity against human DU145 cells after 96 hrs by SRB assay; format: functional, cell-based; conditions: DU-145, 96 h
In short: (§2)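 Prostate lines in RPMI1640/10% FBS; RH7777 in DMEM/10% FBS. Cells TCA-fixed, stained with 0.4% SRB, absorbance read at 540 nm. IC50 from nonlinear regression of % survival against concentration.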

PC-3 = test: Antiproliferative activity against human PC3 cells after 96 hrs by SRB assay; format: functional, cell-based; conditions: PC-3, 96 h
RH7777 [3] = test: Cytotoxicity against rat RH7777 cells after 96 hrs by SRB assay; format: cell-based; conditions: RH7777, 96 h; in short: as §2
RH7777 [4] = test: Selectivity ratio of IC50 for rat RH7777 cells to IC50 for human prostate cancer cells
In short: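 Ratio of RH7777 IC50 to the mean IC50 over four prostate lines (DU 145, PC-3, LNCaP, PPC-1). Prostate lines grown in RPMI1640/10% FBS and RH7777 in DMEM/10% FBS. Read by SRB (0.4%) at 540 nm; IC50 by nonlinear regression.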

LNCaP = test: Antiproliferative activity against human LNCAP cells after 96 hrs by SRB assay; format: functional, cell-based; in short: as §2
PPC-1 = test: Antiproliferative activity against human PPC1 cells after 96 hrs by SRB assay; format: functional, cell-based; conditions: PPC-1, 96 h; in short: as §2
[5] = Antiproliferative activity against mouse B16-F1 cells after 48 hrs by SRB assay; format: functional, cell-based; conditions: B16-F1, 48 h; in short: as §1
[6] = Selectivity ratio of IC50 for human fibroblasts to IC50 for human melanoma cells; format: ADME; conditions: human fibroblasts and human melanoma cells, read-out: Ratio IC50

SMILES | IC50 (A-375) [µM] | IC50 (DU-145) [µM] | IC50 (PC-3) [µM] | IC50 (LNCaP) [µM] | IC50 [1] [µM] | IC50 [2] [µM] | IC50 (RH7777 [3]) [µM] | Ratio IC50 (RH7777 [4]) | IC50 (PPC-1) [µM] | IC50 [5] [µM] | selectivity ratio [6]
CCCCCCCCCCCCCCCCNC(=O)[C@H](CSC)NCc1ccc(NC(C)=O)cc1 | 108 | – | – | – | 145 | > 100 | – | – | – | – | –
CCCCCCCCCCCCCCCCNC(=O)[C@@H]1CSC(c2ccccc2)N1 (mixture of isomers) | – | – | – | – | 0.7 | 2.2 | – | – | – | – | –
CCCCCCCCCCCCCCNC(=O)[C@@H]1CSC(c2cc(OC)c(OC)c(OC)c2)N1 (mixture of isomers) | – | 2.2 | 2.6 | 2 | – | – | 6.1 | – | 0.6 | – | –
CCCCCCCCNC(=O)[C@@H]1CSC(c2cc(OC)c(OC)c(OC)c2)N1 (mixture of isomers) | – | 17.3 | > 20 | 2.7 | – | – | > 20 | – | 14 | – | –
CCCCCCCCCCCCCCCCCCN(C)C(=O)[C@@H]1CSC(c2ccc(NC(C)=O)cc2)N1 (mixture of isomers) | 20.6 | 3.9 | 3.7 | 1.8 | 10.7 | > 100 | 9.2 | 3.6 | 0.8 | 18.9 | –
CCCCCCCCCCCCCCCCNC(=O)[C@@H]1CSC(c2ccc(NS(C)(=O)=O)cc2)N1 (mixture of isomers) | 50.6 | > 20 | > 20 | 4.8 | 18.6 | > 100 | > 20 | – | 1.1 | 114 | –
CCCCCCCCCCCCCCCCNC(=O)[C@@H]1CSC(c2cccc(OC)c2)N1 (mixture of isomers) | 1.8 | 1.1 | 1 | 0.5 | 1.2 | 2.5 | 3.6 | 5.1 | 0.2 | 3 | 1.3
CC(=O)Nc1ccc(C2N[C@H](C(=O)Nc3ccc4c(c3)Cc3ccccc3-4)CS2)cc1 (mixture of isomers) | – | – | – | – | – | – | – | – | – | – | 11.3
CCCCCCCCC#CCCCCCCCCCNC(=O)[C@@H]1CSC(c2ccc(NC(C)=O)cc2)N1 (mixture of isomers) | 2.7 | 1.8 | 2.1 | 2 | 1.3 | 7 | 6.6 | 4 | 0.7 | 1.6 | 3.8
CC(=O)Nc1ccc(C2N[C@H](C(=O)Nc3nc4ccccc4s3)CS2)cc1 (mixture of isomers) | 45.9 | > 20 | > 20 | > 20 | > 100 | > 100 | > 20 | – | > 20 | 55.3 | –
CNC(=O)c1cc(Oc2ccc(NC(=O)Nc3ccc(Cl)c(C(F)(F)F)c3)cc2)ccn1 [SORAFENIB] | – | – | – | – | 5 | – | – | – | – | 4.9 | 3

The next lines start with results.

IC50 (A-375) [µM] | IC50 (DU-145) [µM] | IC50 (PC-3) [µM] | IC50 (LNCaP) [µM] | SMILES | IC50 [1] [µM] | IC50 [2] [µM] | IC50 (RH7777 [3]) [µM] | Ratio IC50 (RH7777 [4]) | IC50 (PPC-1) [µM] | IC50 [5] [µM] | selectivity ratio [6]
12.9 | – | – | – | CCCCCCCCCCCCCCCCNC(=O)[C@@H](N)CSC | 14.4 | 61.2 | – | – | – | – | –
15.1 | – | – | – | CCCCCCCCCCCCCCCCNC(=O)[C@@H](N)CSCc1ccccc1 | 12.8 | 16.4 | – | – | – | – | –
11.9 | – | – | – | CCCCCCCCCCCCCCCCNC(=O)CNCc1ccc(NC(C)=O)cc1 | 10.2 | 24 | – | – | – | – | –
– | 2.4 | 2.9 | 2 | CCCCCCCCCCCCNC(=O)[C@@H]1CSC(c2ccc(N)cc2)N1 (mixture of isomers) | – | – | 7.3 | 3.4 | 1.2 | – | –
– | 2.1 | 2.9 | 1.9 | CCCCCCCCCCCCCCNC(=O)[C@H]1CSC(c2cc(OC)c(OC)c(OC)c2)N1 (mixture of isomers) | – | – | 5.8 | – | 0.7 | – | –
– | 4.1 | 4.4 | 2.2 | CCCCCCCCCCNC(=O)[C@@H]1CSC(c2cc(OC)c(OC)c(OC)c2)N1 (mixture of isomers) | – | – | 6 | – | 2.1 | – | –
– | 2.8 | 2.9 | 1.4 | CCCCCCCCCCCCNC(=O)[C@@H]1CSC(c2cc(OC)c(OC)c(OC)c2)N1 (mixture of isomers) | – | – | 6.5 | – | 1 | – | –
– | 2.6 | 2.4 | 1.5 | CCCCCCCCCCCCCCCCNC(=O)[C@@H]1CSC(c2ccc(N)cc2)N1 (mixture of isomers) | – | – | 9.4 | 5.3 | 0.6 | – | –
138 | > 20 | > 20 | 5.7 | CC(=O)Nc1ccc(C2N[C@H](C(=O)NC34CC5CC(CC(C5)C3)C4)CS2)cc1 (mixture of isomers) | 128 | > 100 | > 20 | – | > 20 | 96.5 | –
3.6 | 3.2 | 2.5 | 1.8 | CCCCCCCCCCCCCCCCNC(=O)[C@@H]1CSC(c2ccc(NC(N)=O)cc2)N1 (mixture of isomers) | 1.7 | 7.2 | 6.7 | 3.4 | 0.5 | – | 1.8
1.5 | 2.2 | 2.7 | 1.1 | CCCCCCCCCCCCCCCCNC(=O)[C@@H]1CSC(c2ccc(OC)cc2)N1 (mixture of isomers) | 1 | – | 8.4 | 5.3 | 0.4 | 2.3 | 5.1
66 | > 20 | > 20 | 9.7 | CC(=O)Nc1ccc(C2N[C@H](C(=O)NC3C4CC5CC(C4)CC3C5)CS2)cc1 (mixture of isomers) | 64.4 | > 100 | > 20 | – | > 20 | 108 | –
1.9 | 2.4 | 2.5 | 1.8 | CCCCCC/C=C\CCCCCCCCNC(=O)[C@@H]1CSC(c2ccc(NC(C)=O)cc2)N1 (mixture of isomers) | 2 | 14 | 7.6 | 3.9 | 1.1 | 2.1 | 7
28 | > 20 | > 20 | > 20 | CCCCCCCCCCCCCCCCOC(=O)[C@@H]1CSC(c2ccc(NC(C)=O)cc2)N1 (mixture of isomers) | 18.5 | > 100 | > 20 | – | > 20 | 41.9 | –
5.3 | 1.5 | 2.1 | 1.4 | CCCCCCCCC/C=C/CCCCCCCNC(=O)[C@@H]1CSC(c2ccccc2)N1 (mixture of isomers) | – | 12.4 | 8.9 | 6.5 | 0.6 | 10.1 | 2.1
> 100 | – | – | – | CN(C)/N=N/c1[nH]cnc1C(N)=O [DACARBAZINE] | > 100 | > 100 | – | – | – | > 100 | –
